Published values pooled from the literature.
Each line is one published result; the experiments were not run side by side.
Target: Ephrin type-B receptor 2 (EPHB2, Homo sapiens, UniProt P29323)
Sequence (P29323 19-1055, as in one of the studies): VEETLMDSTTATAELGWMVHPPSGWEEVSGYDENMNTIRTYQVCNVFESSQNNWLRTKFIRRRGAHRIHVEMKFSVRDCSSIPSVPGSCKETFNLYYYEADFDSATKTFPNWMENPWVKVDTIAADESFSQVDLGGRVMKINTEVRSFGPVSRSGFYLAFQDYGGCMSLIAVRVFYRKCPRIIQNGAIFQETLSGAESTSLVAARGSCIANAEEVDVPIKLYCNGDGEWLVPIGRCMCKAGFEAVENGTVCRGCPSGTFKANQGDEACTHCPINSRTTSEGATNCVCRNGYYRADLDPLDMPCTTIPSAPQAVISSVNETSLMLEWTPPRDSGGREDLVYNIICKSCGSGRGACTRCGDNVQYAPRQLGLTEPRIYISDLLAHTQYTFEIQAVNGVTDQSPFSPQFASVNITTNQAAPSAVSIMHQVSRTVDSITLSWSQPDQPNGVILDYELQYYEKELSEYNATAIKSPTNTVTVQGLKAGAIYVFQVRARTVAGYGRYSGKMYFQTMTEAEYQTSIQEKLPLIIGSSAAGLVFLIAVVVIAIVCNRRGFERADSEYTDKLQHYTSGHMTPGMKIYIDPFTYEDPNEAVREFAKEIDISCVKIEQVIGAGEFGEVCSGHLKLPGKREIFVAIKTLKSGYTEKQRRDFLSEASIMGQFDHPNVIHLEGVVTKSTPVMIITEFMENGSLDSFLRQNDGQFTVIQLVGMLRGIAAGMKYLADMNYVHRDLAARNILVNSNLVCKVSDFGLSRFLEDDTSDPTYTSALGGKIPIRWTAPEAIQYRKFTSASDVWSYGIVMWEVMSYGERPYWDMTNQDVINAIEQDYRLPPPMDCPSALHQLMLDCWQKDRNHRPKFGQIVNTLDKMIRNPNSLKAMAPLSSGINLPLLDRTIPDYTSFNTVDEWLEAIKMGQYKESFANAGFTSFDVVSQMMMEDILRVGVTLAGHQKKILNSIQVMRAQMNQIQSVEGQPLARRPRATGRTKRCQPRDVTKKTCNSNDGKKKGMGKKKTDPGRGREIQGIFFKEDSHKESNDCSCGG

`O=C(O)[C@H]1[C@H](Cn2nnc3ccccc3c2=O)CC[C@@H]1C(=O)c1ccc(OCCC2CCOCC2)cc1` gave a remaining binding of 100% (cell-free assay, competition with immobilised ligand; 1 µM).
The remaining binding of `O=C(Nc1c[nH]nc1C(=O)NC1CCNCC1)c1cc(F)cc(F)c1` is reported as 100% (binding, competition with immobilised ligand; 1 µM).
The remaining binding of `CS(=O)(=O)NCC[C@H](NC(=O)c1cncc2c1cnn2-c1ccc(F)cc1)c1ccnc(S(C)(=O)=O)c1` is reported as 92% (cell-free assay, competition with immobilised ligand; 1 µM).
The remaining binding of `CN(C)c1nccc(-c2cnn3ncccc23)n1` is reported as 71% (binding; 1 µM).
The remaining binding of `COc1cnc(Nc2cccc(S(N)(=O)=O)c2)nc1N1CCN(c2ccccc2)C(=O)C1` is reported as 99% (binding, competition with immobilised ligand; 1 µM).
`CCN1CCN(Cc2ccc(C(=O)Nc3ccc(C)c(Oc4ccc5c(c4)CC(=O)N5)c3)cc2C(F)(F)F)CC1` gave a remaining binding of 100% (binding, competition with immobilised ligand; 1 µM).
The remaining binding of `O=C(NCCCN1CCOCC1)c1ccc(Nc2ncc(Cl)c(-c3ccc(Cl)s3)n2)cc1` is reported as 100% (binding, competition with immobilised ligand; 1 µM).
`COc1ccnn2ncc(-c3ccnc(N(C)C)n3)c12` gave a remaining binding of 100% (binding; 1 µM).
The remaining binding of `CNC(=O)[C@@H]1CC[C@@H](n2c(-c3ccc4cnccc4c3)nc3ccc(C(=O)NCc4cccc(C(N)=O)c4)cc32)C1` is reported as 96% (binding, competition with immobilised ligand; 1 µM).
`CO[C@@H](C)c1c(Nc2ccc([C@H](N(C)C(=O)C3CCS(=O)(=O)CC3)C(F)(F)F)cc2)cnc2cc(Cl)nn12` has a remaining binding of 76% (cell-free assay, competition with immobilised ligand; 1 µM).
`C[C@@H]1CCN(c2nccc(-c3cnn4ncccc34)n2)C1` has a remaining binding of 100% (binding; 1 µM).
With `CO[C@H]1CC[C@H](CNc2ccc(S(=O)(=O)NC(=O)c3ccc(N4CCN(CC5=C(c6ccc(Cl)cc6)CC(C)(C)CC5)CC4)cc3Oc3cnc4[nH]ccc4c3)cc2[N+](=O)[O-])CC1` the remaining binding was 75% (cell-free assay, competition with immobilised ligand; 1 µM).
With `FC(F)(F)Oc1cccc(-c2cnc3ccc(-c4ccncc4)nn23)c1` the remaining binding was 96% (cell-free assay, competition with immobilised ligand; 5 µM).
The remaining binding of `c1cncc(-c2cccc(Nc3nccc(NC4CCCCC4)n3)c2)c1` is reported as 90% (binding, competition with immobilised ligand; 10 µM).
`CN(C)c1nccc(-c2cnc3ncccn23)n1` gave a remaining binding of 92% (binding; 1 µM).
For `Cc1nc(Cc2cccc(C(F)(F)F)c2)sc1-c1ccc(C(N)=O)nc1`, the remaining binding was 86% (cell-free assay, competition with immobilised ligand; 1 µM).
With `N[C@@H]1CCN(c2nccc(-c3cnn4ncccc34)n2)C1` the remaining binding was 100% (binding; 1 µM).
The remaining binding of `O=C(c1ccc(Nc2ncc(Cl)c(-c3ccc(Cl)s3)n2)cc1)N1CCC(N2CCCC2)CC1` is reported as 88% (binding, competition with immobilised ligand; 1 µM).
